From ChEMBL document CHEMBL5046273, “Development of a Novel, Small-Molecule Brain-Penetrant Histone Deacetylase Inhibitor That Enhances Spatial Memory Formation in Mice” (J Med Chem, 2022)
The source made the active and inactive calls. No cut-off for these calls is given here.

Columns and labels:
[1] = Half life in Swiss Webster mouse brain at 40 mg/kg, ip by LC-MS/MS analysis; type: ADME, organism-based; settings: in vivo
Outline: (§1)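 Single i.p. dose of 40 mg/kg in Swiss Webster mice; blood, brain and liver taken at several time points. Tissues homogenized in acetonitrile, centrifuged, spin-filtered, dried and reconstituted, with 4,5-diphenylimidazole as instrument standard. Quantified by LC–MS/MS on a C18 column with a formic acid/MeCN gradient. Mean ± SD (n = 4), fitted to a two-compartment PK model.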

Histone deacetylase 1 = Histone deacetylase 1 (Homo sapiens, UniProt Q13547); test: Inhibition of HDAC1 in human DU-145 cells assessed as increase in histone H3 acetylation after 24 hrs by immunofluorescence microscopy; type: cell-based
Histone deacetylase 1, sequence (Q13547 whole entry): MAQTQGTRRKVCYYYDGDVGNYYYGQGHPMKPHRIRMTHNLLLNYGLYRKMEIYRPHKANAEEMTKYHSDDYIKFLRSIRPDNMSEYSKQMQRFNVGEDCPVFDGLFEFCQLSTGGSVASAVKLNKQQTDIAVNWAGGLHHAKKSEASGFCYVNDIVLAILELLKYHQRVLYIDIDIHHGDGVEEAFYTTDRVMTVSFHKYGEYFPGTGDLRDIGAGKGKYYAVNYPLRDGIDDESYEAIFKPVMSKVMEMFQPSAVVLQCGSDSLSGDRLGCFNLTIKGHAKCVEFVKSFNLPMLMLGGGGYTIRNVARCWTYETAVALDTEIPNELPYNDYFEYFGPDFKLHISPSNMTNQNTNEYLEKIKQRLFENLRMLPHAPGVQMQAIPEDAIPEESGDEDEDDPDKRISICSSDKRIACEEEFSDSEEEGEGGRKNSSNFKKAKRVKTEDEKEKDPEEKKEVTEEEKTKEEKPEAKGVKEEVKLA

[2] = Toxicity in ip dosed BALB/c mouse assessed as maximum tolerated dose measured after 2 weeks; type: organism-based; settings: in vivo, 336 h
Outline: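 Healthy BALB/c mice, compound in 20% DMSO/saline, single i.p. dose. One mouse each at 200, 100 and 50 mg/kg, then 25, 12.5 and 6.25 mg/kg if needed, repeated until a tolerated dose was found. Last test repeated once. Mice weighed daily for 8 days; euthanized at >20% weight loss or overt toxicity. Morbidity/mortality followed over 2 weeks; triplicate experiments.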

[3] = Elimination rate in Swiss Webster mouse blood at 40 mg/kg, ip by LC-MS/MS analysis; type: ADME, organism-based; outline: as §1
[4] = AUC in Swiss Webster mouse blood at 40 mg/kg, ip by LC-MS/MS analysis; type: ADME, organism-based; set-up: dose 40 mg/kg; outline: as §1
[5] = Tmax in Swiss Webster mouse blood at 40 mg/kg, ip by LC-MS/MS analysis; type: ADME, organism-based; outline: as §1
[6] = Half life in Swiss Webster mouse liver at 40 mg/kg, ip by LC-MS/MS analysis; type: ADME, organism-based; settings: in vivo; outline: as §1
[7] = Cmax in Swiss Webster mouse brain at 40 mg/kg, ip by LC-MS/MS analysis; type: ADME, organism-based; set-up: route intraperitoneal, dose 40 mg/kg; outline: as §1
[8] = Drug uptake in BALB/c mouse brain at 40 mg/kg, ip measured upto 60 mins by mass spectroscopy analysis; type: ADME, organism-based; settings: in vivo, 1 h
Outline: (§2)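 BALB/c mice received 40 mg/kg i.p. Retro-orbital blood was collected under isoflurane, then liver and whole brain after CO2 euthanasia, at 10, 30 and 60 min. Acetonitrile extracts were spin-filtered with 4,5-diphenylimidazole as instrument standard and analysed by LC–MS/MS.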

[9] = Cmax in Swiss Webster mouse blood at 40 mg/kg, ip by LC-MS/MS analysis; type: ADME, organism-based; set-up: route intraperitoneal, dose 40 mg/kg; settings: in vivo; outline: as §1
DU-145 = test: Cytotoxicity against human DU-145 cells assessed as reduction in cell viability at 100 uM incubated for 48 hrs by MTT assay; type: functional
Outline: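 DU145 cells in DMEM with 10% FBS were seeded at 14 000 cells/well and allowed to adhere for 24 h. Test agents were diluted from 10 mM DMSO stocks (100, 50, 25 µM; 10, 5, 1.25 nM) and applied in triplicate for 48 h at 37 °C, 5% CO2, with DMSO as vehicle. Read-out was 250 µg/mL MTT for 4 h, DMSO solubilization, and A570 with 690 nm reference. Values normalized to DMSO.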

[10] = molecular target: T1, Protein deacetylase HDAC6 (Homo sapiens, UniProt Q9UBN7); test: Inhibition of HDAC6 in human DU-145 cells assessed as increase in histone H3 acetylation after 24 hrs by immunofluorescence microscopy; type: cell-based
T1 sequence (Q9UBN7 whole entry): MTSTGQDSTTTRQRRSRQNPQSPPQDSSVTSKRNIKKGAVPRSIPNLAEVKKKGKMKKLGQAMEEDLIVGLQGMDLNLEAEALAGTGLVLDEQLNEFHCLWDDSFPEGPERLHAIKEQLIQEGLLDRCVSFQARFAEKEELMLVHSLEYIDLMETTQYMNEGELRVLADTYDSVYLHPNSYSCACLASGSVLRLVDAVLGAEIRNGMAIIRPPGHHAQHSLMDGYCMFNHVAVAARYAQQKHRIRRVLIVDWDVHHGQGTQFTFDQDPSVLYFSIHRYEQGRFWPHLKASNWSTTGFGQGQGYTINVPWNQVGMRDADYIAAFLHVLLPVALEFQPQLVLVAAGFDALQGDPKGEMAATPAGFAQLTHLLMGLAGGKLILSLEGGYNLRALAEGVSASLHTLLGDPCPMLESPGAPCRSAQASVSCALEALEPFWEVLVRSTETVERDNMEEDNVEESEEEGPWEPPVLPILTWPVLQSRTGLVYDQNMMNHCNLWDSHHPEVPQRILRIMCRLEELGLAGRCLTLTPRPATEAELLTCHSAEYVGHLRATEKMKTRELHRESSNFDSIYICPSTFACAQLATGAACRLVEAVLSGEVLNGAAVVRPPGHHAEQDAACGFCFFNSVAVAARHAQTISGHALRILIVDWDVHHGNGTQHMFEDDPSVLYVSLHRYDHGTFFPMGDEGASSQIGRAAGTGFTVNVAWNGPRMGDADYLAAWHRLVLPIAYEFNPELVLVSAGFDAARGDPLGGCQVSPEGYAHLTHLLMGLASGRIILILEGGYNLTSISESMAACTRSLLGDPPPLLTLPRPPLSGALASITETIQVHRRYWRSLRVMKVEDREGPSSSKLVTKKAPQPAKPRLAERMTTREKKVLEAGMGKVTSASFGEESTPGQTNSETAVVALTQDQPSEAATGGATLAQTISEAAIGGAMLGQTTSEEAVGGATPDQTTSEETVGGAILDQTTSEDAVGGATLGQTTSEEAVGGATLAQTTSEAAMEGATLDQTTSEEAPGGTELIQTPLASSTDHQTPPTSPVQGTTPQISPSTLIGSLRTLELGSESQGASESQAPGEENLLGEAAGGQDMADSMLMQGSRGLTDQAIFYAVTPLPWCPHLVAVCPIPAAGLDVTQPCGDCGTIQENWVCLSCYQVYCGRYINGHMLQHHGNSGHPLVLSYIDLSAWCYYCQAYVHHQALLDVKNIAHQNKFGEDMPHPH

Histone deacetylase 8 = molecular target: T2, Histone deacetylase 8 (Homo sapiens, UniProt Q9BY41); test: Inhibition of HDAC8 in human DU-145 cells assessed as increase in histone H3 acetylation after 24 hrs by immunofluorescence microscopy; type: cell-based
T2 sequence (Q9BY41 whole entry): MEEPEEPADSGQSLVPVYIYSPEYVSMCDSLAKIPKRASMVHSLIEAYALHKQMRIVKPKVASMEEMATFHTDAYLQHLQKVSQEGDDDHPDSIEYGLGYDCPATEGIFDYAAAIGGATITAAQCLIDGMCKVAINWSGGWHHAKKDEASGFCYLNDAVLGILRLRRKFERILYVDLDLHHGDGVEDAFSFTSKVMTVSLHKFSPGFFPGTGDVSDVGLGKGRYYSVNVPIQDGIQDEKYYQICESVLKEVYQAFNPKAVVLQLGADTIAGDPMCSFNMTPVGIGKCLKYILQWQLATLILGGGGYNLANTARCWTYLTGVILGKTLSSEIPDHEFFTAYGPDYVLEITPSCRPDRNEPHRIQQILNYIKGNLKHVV

Histone deacetylase 2 = Histone deacetylase 2 (Homo sapiens, UniProt Q92769); test: Inhibition of recombinant human full-length HDAC2 incubated for 10 mins by Glo-luminescence assay
Histone deacetylase 2, sequence (Q92769 whole entry): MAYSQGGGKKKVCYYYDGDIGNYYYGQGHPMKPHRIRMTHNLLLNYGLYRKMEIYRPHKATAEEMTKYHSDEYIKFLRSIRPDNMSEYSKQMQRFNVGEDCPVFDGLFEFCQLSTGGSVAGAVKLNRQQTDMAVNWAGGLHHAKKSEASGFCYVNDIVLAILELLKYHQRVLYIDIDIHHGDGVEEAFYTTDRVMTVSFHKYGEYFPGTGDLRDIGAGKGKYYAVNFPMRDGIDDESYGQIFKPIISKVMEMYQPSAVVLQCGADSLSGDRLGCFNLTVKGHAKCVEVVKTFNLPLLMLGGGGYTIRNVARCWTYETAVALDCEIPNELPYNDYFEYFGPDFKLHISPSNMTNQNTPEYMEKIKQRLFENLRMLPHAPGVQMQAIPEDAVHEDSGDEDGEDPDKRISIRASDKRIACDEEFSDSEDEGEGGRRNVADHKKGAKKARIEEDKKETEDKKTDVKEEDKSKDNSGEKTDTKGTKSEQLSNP
Outline: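 Compounds were serially diluted and incubated with enzyme for 10 min. HDAC-Glo I/II substrate/developer was then added, and luminescence read after 40 min at 23 °C. IC50 from four-parameter fits from two independent titrations, mean ± SD.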

[11] = Drug uptake in BALB/c mouse liver at 40 mg/kg, ip measured upto 60 mins by mass spectroscopy analysis; type: ADME, organism-based; settings: in vivo, 1 h; outline: as §2
Histone deacetylase 3 = Histone deacetylase 3 (Homo sapiens, UniProt O15379); test: Inhibition of HDAC3 in human DU-145 cells assessed as increase in histone H3 acetylation after 24 hrs by immunofluorescence microscopy; type: cell-based
Histone deacetylase 3, sequence (O15379 whole entry): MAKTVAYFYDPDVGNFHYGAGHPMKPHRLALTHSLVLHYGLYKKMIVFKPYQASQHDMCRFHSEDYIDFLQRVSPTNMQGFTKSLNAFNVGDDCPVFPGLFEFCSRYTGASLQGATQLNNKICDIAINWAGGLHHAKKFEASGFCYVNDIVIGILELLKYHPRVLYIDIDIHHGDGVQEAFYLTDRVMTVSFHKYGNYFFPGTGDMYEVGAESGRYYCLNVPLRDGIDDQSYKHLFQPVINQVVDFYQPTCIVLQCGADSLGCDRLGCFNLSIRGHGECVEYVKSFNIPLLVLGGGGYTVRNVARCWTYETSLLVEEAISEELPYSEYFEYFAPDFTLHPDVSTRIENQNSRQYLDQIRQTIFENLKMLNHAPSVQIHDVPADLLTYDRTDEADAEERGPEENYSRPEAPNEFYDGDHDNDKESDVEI

Mus musculus = test: Cognitive enhancing effect in C57BL/6 mouse assessed as enhanced object recognition memory consolidation at 20 to 40 mg/kg, ip measured after 48 hrs; type: functional, organism-based; settings: dose 20-40 mg/kg
Outline: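 Male C57BL/6 mice trained to 30 s of total exploration of two identical objects (20 min maximum). Immediately afterwards they received one i.p. injection at 5 mL/kg in 100% DMSO (20, 30 or 40 mg/kg); vehicle DMSO, NaBu 600 mg/kg in saline. Object placement (moved object) tested at 24 h and object recognition (novel object) at 48 h. Time with that object compared to chance (15 s) by one-sample t-test.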

CC(C)(C)OC(=O)CC(O)/C=C/CCSSCC/C=C/C(O)CC(=O)OC(C)(C)C (configuration not stated)
t1/2 [1]: 13.4 min
IC50 (Histone deacetylase 1): 8.7 µM
MTD [2]: > 200 mg/kg
k el [3]: 0.000367 s⁻¹
AUC [4]: 88.1 ng·h/mL
Tmax [5]: 10 min
t1/2 [6]: 41 min
Cmax [7]: 82.5 ng/g
Drug uptake [8]: Active
Cmax [9]: 131.2 ng/mL
inhibition at 100 µM (DU-145): 80%
IC50 [10]: 12 µM
IC50 (Histone deacetylase 8): 11 µM
IC50 (Histone deacetylase 2): 100 µM
Drug uptake [11]: Active
IC50 (Histone deacetylase 3): 8 µM
Activity (Mus musculus): inactive
